Screening data deposited in PubChem BioAssay by Columbia University Molecular Screening Center.
Shown is part of a subset that was picked to be rich in hits.
Insulin prom act: TRM-6 insulin promoter activation; TRM-6 cells, insulin promoter eGFP reporter, imaging; plate-scaled: unstimulated 0, stimulated control 100; activation, % at 2 µM; hit rate 0.81% among 130,000; AID 1296;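 active means activation at 2 µM above a set limit, confirmed on inspection of the cell images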;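 further: share of cells whose green reporter signal exceeds an intensity cutoff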
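Test system: human fetal islet-derived TRM-6 cells with tamoxifen-inducible insulin promoter–eGFP reporter. Compound dosing: 2 µM final, single concentration. Incubation: tamoxifen pre-incubation 15 h overnight, then compound exposure 48 h at 37 °C. Signal: fixed-cell fluorescence microscopy, eGFP plus Hoechst.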
Numbers without * were called inactive; [ ] = another dose, or the depositor's remark.

SMILES	Insulin prom act
CO/N=C(/C)CCS(=O)(=O)c1ccccc1	7.1
CC1CCCC(NC(=O)COC(=O)CCSc2ccccc2)C1C (centres undefined)	0.0
Cc1nn(Cc2c(F)c(F)c(F)c(F)c2F)c(C)c1NC(=O)c1c([N+](=O)[O-])cnn1C	3.6
CC(C)c1cccc(C(C)C)c1NC(=O)Cn1c(=O)cnc2ccccc21	8.1
O=C(NCc1ccccc1)c1ccc(-c2ccc(F)cc2)o1	-5.6
CCCCCCCCOC(=O)CCn1[nH]c(=O)c2ccccc2c1=O	0.0
C#CC[N+](C)(C)C(C#Cc1ccccc1)CC=C (centres undefined)	-2.3
O=C1CC(N2CCN(c3ccccc3)CC2)C(=O)N1c1ccc2c(c1)OCO2 (centres undefined)	-5.3
COc1cc(SC)ccc1C(=O)OC(C)C(=O)NC1CCCC1 (centres undefined)	0.0
Cc1cccc(C)c1NC(=O)C1(NC(=O)C2CCCN2C(=O)OC(C)(C)C)CCCCC1 (centres undefined)	171.4*
O=C(N1CCCCCC1)N1CCN(S(=O)(=O)N2CCCCC2)CC1	0.0
O=C(CSc1nnc(Cc2cccs2)n1Cc1ccco1)Nc1cc(Cl)cc(Cl)c1	0.0
CC(C)=NOCc1ccc(-c2cn([C@@H]3COC[C@H]3O)nn2)cc1	4.8
CN(C)C(=O)N1CCCC(C(=O)NCc2ccccc2Cl)C1 (centres undefined)	-7.7
Nc1nncn1C(=O)c1c(Cl)cccc1Cl	443.8*
COC(=O)COn1c(SC(C)C)nc2ccccc2c1=O	6.9
COc1ccccc1NC(=O)CNS(=O)(=O)c1ccccc1	377.8
CCC1=NN(C(=O)c2cccnc2)C(O)(C(F)(F)F)C1 (centres undefined)	-7.4
Nc1c(C(=O)Nc2nccs2)sc2nc(-c3cccs3)cc(C(F)(F)F)c12	181.7*[may fluoresce]
O=C(COC(=O)CCCN1C(=O)c2cccc3cccc(c23)C1=O)Nc1cccc(C(F)(F)F)c1	-6.7
COC(=O)c1sccc1-c1ccc(C(=O)Nc2cccc(Cl)c2)o1	80.0*
CCNC(=O)c1c(C)nc2ccccn12	0.0
CCOC(=O)c1c(NC(=O)CN2CCOCC2)sc2c1CCCC2=O	-9.7
O=[N+]([O-])c1ccc(NCCNCCOc2nonc2-c2ccccc2)c([N+](=O)[O-])c1	5.6
CC(Nc1[nH]c(=O)n(C)c(=O)c1N=O)c1ccccc1 (centres undefined)	0.0
SMILES	Insulin prom act
CCOC(=O)CNC(=O)CSc1nnc(-c2ccccc2)n1Cc1ccco1	-6.1
Cc1nc(C#N)c(N/N=C/c2cccc(Cl)c2)o1	300.0*
O=[N+]([O-])c1cccc(/C=N/Nc2nc(N3CCCCC3)nc(N3CCCCC3)n2)c1	-71.4
CCOC(=O)C1C(=O)CC(C)(O)C(C(=O)OCC)C1c1ccc(C)s1 (centres undefined)	7.7
CC1CN(CCOc2ccc([N+](=O)[O-])cc2)CC(C)O1 (centres undefined)	-5.3
Cc1cccc(NC(=O)C2CCCN(S(=O)(=O)c3cccc4nsnc34)C2)c1 (centres undefined)	0.0
Cc1ccc(-n2c(Cn3nc(C(F)F)cc3C(F)F)n[nH]c2=S)cc1	3.3
COC(=O)c1ccc(NC(=O)COc2ccc(S(=O)(=O)NC(C)C)cc2)cc1	225.7
Cc1nn(C(=O)CNS(=O)(=O)c2ccccc2)c(C)c1Sc1ccc(Cl)cc1	-3.6
CCN(Cc1ccccc1)C(=O)C(C)OC(=O)c1cc(S(=O)(=O)Nc2c(C)n(C)n(-c3ccccc3)c2=O)ccc1C (centres undefined)	107.1
CCOc1ccc(OCC)c(S(=O)(=O)NCc2cccnc2)c1	-5.4
CN(C)S(=O)(=O)Oc1cc(Cl)ccc1C(=O)Nc1ccc(F)cc1F	-6.7
O=C(c1ccc(Cl)cc1)c1c[nH]c(C(=O)NNc2cccc(Cl)n2)c1	430.8*
Cc1onc(-c2ccccc2Cl)c1C(=O)Nc1ccc(N2CCOCC2)cc1	6.7
Cc1ccc(C(=O)OCC2OC3OC(C)(C)OC3C2O)cc1 (centres undefined)	9.7
COCCCn1c(Cc2csc(Nc3ccc(F)cc3)n2)nnc1SCC(N)=O	9.1
CCCN1C(=O)/C(=C/c2ccc(N3CCCC3)c(C)c2)NC1=S	92.0*
COc1ccccc1-n1c(COc2ccccc2-c2ccccc2)nnc1SCC(=O)c1c(N)n(C)c(=O)n(C)c1=O	-2.0
Cc1cccc(-n2ncc3c(N4CCOCC4)ncnc32)c1	2.4
COc1ccc(NC(=O)CSc2nc(C)cc(C(F)(F)F)n2)cc1	69.4
CC(=O)Nc1ccc(-c2csc(NCc3ccco3)n2)cc1	2.7
CN(Cc1ccccc1)S(=O)(=O)c1cccc(C(=O)O)c1	0.0
Cc1c(Cl)cccc1NC(=O)CSCC(N)=O	207.7
CC(C)OCCCn1c(SCC(=O)N2CCc3ccccc32)nc2ccccc2c1=O	3.2
CCCC1=C(C(=O)OCC)C(c2c(C)nn(-c3ccccc3)c2Cl)C(C#N)=C(N)O1 (centres undefined)	3.4
SMILES	Insulin prom act
O=c1[nH]c(CN2CCN(Cc3ccc4c(c3)OCO4)CC2)nc2ccccc12	2.8
O=c1c(C(c2ccccc2)c2c(O)sc3ccccc3c2=O)c(O)sc2ccccc12	-80.0
N#CCC(=N)N1CCN(c2ccccc2Cl)CC1	176.7*
O=C(CCCN1C(=O)c2ccccc2C1=O)NCc1ccco1	238.9
C=CCn1c(CNC(=O)c2ccco2)nnc1SCC(=O)N1c2ccccc2Sc2ccccc21	103.3*
Clc1ccc(-n2ncc3c(NCC4CCCO4)ncnc32)cc1 (centres undefined)	0.0
Clc1ccc(OCc2nnc(SCc3nc4ccccc4[nH]3)n2Cc2ccco2)cc1	128.6*
O=C(c1ccccc1-c1ccccc1)N1CCCC1	520.0*
Cc1ccc(NC(=O)CCC(=O)OCC(F)(F)C(F)F)cc1	80.6*
CCN1/C(=C/C=C/c2oc3ccc(-c4ccccc4)cc3[n+]2CC)Oc2ccc(-c3ccccc3)cc21	809.1*[fluoresces]
COc1ccc(Cl)cc1NC(=O)c1cccc(NC(=O)CCC(=O)O)c1	0.0
COc1ccc(NCc2nnc(SCC(=O)Nc3cc(C(F)(F)F)ccc3Cl)o2)cc1	-7.1
C=CCn1c(SCC(=O)NC(=O)c2cccc([N+](=O)[O-])c2)nnc1-c1ccccc1	7.7
O=C(NCCc1ccccc1)c1ccc(-c2ccccc2C(F)(F)F)o1	4.8
Cc1cc(OCC(=O)N2CCOCC2)cc2oc(=O)c3ccccc3c12	423.5*
Cc1ccc(S(=O)(=O)N(C)C)cc1NC(=O)COC(=O)/C(=C/c1ccc(F)cc1)c1cccs1	-64.3
CC1=NN(C(=O)c2ccccc2-n2cccc2)C(O)(C(F)(F)F)C1 (centres undefined)	-3.1
CS(=O)(=O)N1CCN(C(=O)c2cc(-c3ccccc3)nc3ccccc23)CC1	8.7
COC(=O)c1ccc(S(=O)(=O)NNC(=O)COc2ccc(C)cc2)cc1	0.0
CC1(C(=O)O)Oc2cccnc2NC1=O (centres undefined)	409.1*
CCCn1c(OC)nc2c1c(=O)n(C)c(=O)n2C	0.0
CCc1cccc(NC(=O)CCSCCC(=O)Nc2cccc(CC)c2)c1	89.7*
CCN(CCCNC(=O)CN1C(=O)COc2ccccc21)c1cccc(C)c1	0.0
COc1ccccc1N1CCN(c2nc3c(C)cccn3c(=O)c2C=O)CC1	2.2
Nc1nonc1NC(=O)CSc1nc2ccccc2s1	3.6
COc1ccc(COc2ccc(C3C(S(=O)(=O)c4ccccc4)CON3C)cc2OC)cc1 (centres undefined)	0.0
O=C(Nc1cccc2nsnc12)c1ccc(-c2cccc(Cl)c2)o1	-3.2
CCOC(=O)Nc1ccc(OC)cc1S(=O)(=O)N1CCCCC1	6.5
COc1ccc(Br)cc1C(=O)O	-8.8
